Measured values from ChEMBL document CHEMBL4007408, “Identification of Novel Triazole-Based Nicotinamide Phosphoribosyltransferase (NAMPT) Inhibitors Endowed with Antiproliferative and Antiinflammatory Activity” (J Med Chem, 2017).
Activity calls are given as the source filed them. The calls are words filed in the database; no cut-off is given here.

Tests used:
[1] = test system: Liver; assay: Drug metabolism in Wistar Han rat liver microsomes assessed as compound hydrolysis by measuring 2-aminobiphenyl formation after 60 mins by LC-ESI-MS analysis; assay type: ADME, microsome; conditions: 1 h
Summary of the method: (§1)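 Hydrolytic metabolites were identified by LC-ESI-MSn after 60 min at 37 °C. Incubations used 50 μM substrate with rat or human liver microsomes (1.0 mg/ml) in 50 mM Tris-HCl pH 7.4, 3.3 mM MgCl2 and 1% acetonitrile. Samples without the NADPH-regenerating system were also run, and residual substrate in them was measured.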

[2] = Drug metabolism in Wistar Han rat liver microsomes assessed as mixed function oxidase mediated compound cleavage by measuring compound remaining after 60 mins in presence of NADPH-regenerating system by LC-UV analysis; assay type: ADME; conditions: read-out: Stability
Summary of the method: (§2)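 Substrate at 50 μM final, with rat or human liver microsomes at 1.0 mg/ml protein, in 50 mM Tris-HCl pH 7.4. Mix held 3.3 mM MgCl2, 1% acetonitrile and an NADPH-regenerating system (1.3 mM β-NADP, 3.3 mM glucose 6-phosphate, 0.4 U/ml G6PDH). Shaken 60 min at 37 °C, stopped with ice-cold acetonitrile. LC-UV gave % residual substrate versus a no-microsome control, mean of two replicates.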

[3] = Drug metabolism in human liver microsomes assessed as mixed function oxidase mediated compound cleavage by measuring compound remaining after 60 mins in presence of NADPH-regenerating system by LC-UV analysis; assay type: ADME; conditions: read-out: Stability; summary of the method: as §2
[4] = test system: Liver; assay: Drug metabolism in human liver microsomes assessed as compound hydrolysis by measuring 8-(4-(pyridin-3-yl)-1H-1,2,3-triazol-1-yl)octanoic acid formation after 60 mins by LC-ESI-MS analysis; assay type: ADME, microsome; summary of the method: as §1
[5] = test system: Liver; assay: Drug metabolism in human liver microsomes assessed as compound hydrolysis by measuring 2-aminobiphenyl formation after 60 mins by LC-ESI-MS analysis; assay type: ADME, microsome; conditions: 1 h; summary of the method: as §1
[6] = test system: Liver; assay: Drug metabolism in Wistar Han rat liver microsomes assessed as compound hydrolysis by measuring 8-(4-(pyridin-3-yl)-1H-1,2,3-triazol-1-yl)octanoic acid formation after 60 mins by LC-ESI-MS analysis; assay type: ADME, microsome; summary of the method: as §1
[7] = test system: Liver; assay: Drug level in Wistar Han rat liver microsomes treated with N-(7-(4-(Pyridin-3-yl)-1H-1,2,3-triazol-1-yl)heptyl)-[1,1'-biphenyl]-2-carboxamide after 60 mins in presence of NADPH-regenerating system by LC-UV analysis; assay type: ADME, microsome; summary of the method: as §2
[8] = test system: Liver; assay: Drug level in human liver microsomes treated with N-(7-(4-(Pyridin-3-yl)-1H-1,2,3-triazol-1-yl)heptyl)-[1,1'-biphenyl]-2-carboxamide after 60 mins in presence of NADPH-regenerating system by LC-UV analysis; assay type: ADME, microsome; summary of the method: as §2
[9] = test system: Mus musculus; assay: In vivo inhibition of NAMPT in DNBS-induced BALB/c mouse colitis model assessed as reduction in loss of body weight at 20 mg/kg, ip bid administered for 3 days post DNBS challenge; assay type: functional, organism-based
[10] = test system: Mus musculus; assay: In vivo inhibition of NAMPT in DNBS-induced BALB/c mouse colitis model assessed as reduction in mucosal congestion at 20 mg/kg, ip bid administered for 3 days post DNBS challenge; assay type: functional, organism-based
[11] = Volume of distribution in athymic Nu/Nu Harlan mouse at 10 mg/kg, iv administered as single dose up to 24 hrs by LC-ESI-MS analysis; assay type: ADME, organism-based; conditions: in vivo
[12] = Half life in athymic Nu/Nu Harlan mouse at 10 mg/kg, iv administered as single dose up to 24 hrs by LC-ESI-MS analysis; assay type: ADME, organism-based; conditions: in vivo
[13] = test system: Liver; assay: Drug metabolism in Wistar Han rat liver microsomes assessed as pyridine N-oxidation after 60 mins in presence of NADPH-regenerating system by LC-UV analysis; assay type: ADME, microsome; conditions: 1 h
Summary of the method: (§3)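 Metabolites were characterized by LC-ESI-MSn on supernatants of 60 min, 37 °C incubations. Each used 50 μM substrate with rat or human liver microsomes (1.0 mg/ml protein) in 50 mM Tris-HCl pH 7.4 with 3.3 mM MgCl2, 1% acetonitrile and an NADPH-regenerating system. Reactions were quenched with cold acetonitrile and centrifuged.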

[14] = test system: SH-SY5Y; assay: Cytotoxicity against human SH-SY5Y cells assessed as reduction in cell viability after 56 hrs by MTT assay; assay type: functional, cell-based; conditions: Homo sapiens, SH-SY5Y, 56 h; read-out: EC50
[15] = test system: A2780; assay: Antitumor activity against human A2780 cells xenografted in athymic nu/nu Harlan mouse assessed as reduction in tumor growth at 10 mg/kg, ip bid administered for 8 consecutive days; assay type: functional, organism-based
[16] = test system: Liver; assay: Drug metabolism in human liver microsomes assessed as pyridine N-oxidation after 60 mins in presence of NADPH-regenerating system by LC-UV analysis; assay type: ADME, microsome; conditions: 1 h; summary of the method: as §3
[17] = Stability in Wistar Han rat liver microsomes assessed as mixed function oxidase mediated compound cleavage after 60 mins in presence of NADPH-regenerating system by LC-UV analysis; assay type: ADME; conditions: 1 h; summary of the method: as §2
[18] = test system: Liver; assay: Stability in Wistar Han rat liver microsomes after 60 mins by LC-ESI-MS analysis; assay type: ADME, microsome; conditions: 1 h
[19] = biological target: Nicotinamide phosphoribosyltransferase (Mus musculus, UniProt Q99KQ4); assay: Inhibition of recombinant mouse NAMPT expressed in bacterial expression system using nicotinamide as substrate after 1 hr by fluorescence based NMNAT-3 enzyme coupled assay; conditions: read-out: IC50
Chain of Nicotinamide phosphoribosyltransferase (Mus musculus, UniProt Q99KQ4) (Q99KQ4 whole entry): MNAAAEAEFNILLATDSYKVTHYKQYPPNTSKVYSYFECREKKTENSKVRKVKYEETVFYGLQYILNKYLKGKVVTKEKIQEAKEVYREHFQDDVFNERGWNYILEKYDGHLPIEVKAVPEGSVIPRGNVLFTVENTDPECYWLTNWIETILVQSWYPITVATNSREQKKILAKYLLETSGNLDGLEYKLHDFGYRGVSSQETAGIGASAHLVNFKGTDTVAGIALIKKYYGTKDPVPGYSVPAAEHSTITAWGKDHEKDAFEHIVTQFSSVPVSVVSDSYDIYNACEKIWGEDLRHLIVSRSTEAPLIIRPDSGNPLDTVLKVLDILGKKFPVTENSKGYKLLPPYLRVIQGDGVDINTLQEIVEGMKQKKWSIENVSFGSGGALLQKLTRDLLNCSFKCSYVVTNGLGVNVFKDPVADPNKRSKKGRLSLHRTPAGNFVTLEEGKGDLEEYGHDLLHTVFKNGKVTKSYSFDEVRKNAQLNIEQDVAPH

[20] = test system: Mus musculus; assay: Drug metabolism in athymic Nu/Nu Harlan mouse blood assessed as N-oxide metabolite formation at 10 mg/kg, iv administered as single dose up to 24 hrs by LC-ESI-MS analysis; assay type: ADME, organism-based; conditions: in vivo
[21] = Apparent aqueous solubility of the compound; assay type: physicochemical; conditions: buffer
Summary of the method: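 Kinetic solubility was measured by filtration. Compound from a 10 mM DMSO stock was diluted in PBS pH 7.4 to nominal 500 and 200 μM, shaken 90 min at room temperature and filtered. Filtrate was diluted 4:1 with acetonitrile and absorbance read at 260/280 nm. Concentration came from a calibration curve (3.13–500 μM in 80:20 PBS/acetonitrile, 5% DMSO; r2 >0.85) × 1.25. Run in duplicate.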

[22] = test system: Fibrosarcoma cell; assay: Antitumor activity against mouse fibrosarcoma cells allografted in athymic nu/nu Harlan mouse
[23] = test system: Mus musculus; assay: Downregulation of NAMPT expression in DNBS-induced BALB/c mouse colitis model at 20 mg/kg, ip bid administered for 3 days post DNBS challenge by Western blot analysis; assay type: functional, organism-based
[24] = AUC in athymic Nu/Nu Harlan mouse at 10 mg/kg, iv administered as single dose up to 24 hrs by LC-ESI-MS analysis; assay type: ADME, organism-based; set-up: time < 24 hr, dose 10 mg/kg, route intravenous; conditions: in vivo
[25] = Clearance in athymic Nu/Nu Harlan mouse at 10 mg/kg, iv administered as single dose up to 24 hrs by LC-ESI-MS analysis; assay type: ADME, organism-based; conditions: in vivo
[26] = test system: Mus musculus; assay: In vivo inhibition of NAMPT in DNBS-induced BALB/c mouse colitis model assessed as reduction in erosion at 20 mg/kg, ip bid administered for 3 days post DNBS challenge; assay type: functional, organism-based
[27] = test system: Mammary cancer cell; assay: Antitumor activity against mouse mammary cancer cells allografted in athymic nu/nu Harlan mouse
[28] = test system: Liver; assay: Stability in human liver microsomes assessed as mixed function oxidase mediated compound cleavage after 60 mins in presence of NADPH-regenerating system by LC-UV analysis; assay type: ADME, microsome; conditions: 1 h; summary of the method: as §2
[29] = test system: Mus musculus; assay: In vivo inhibition of NAMPT in DNBS-induced BALB/c mouse colitis model assessed as reduction in neutrophil infiltration by measuring myeloperoxidase levels at 20 mg/kg, ip bid administered for 3 days post DNBS challenge by ELISA; assay type: functional, organism-based
[30] = test system: Mus musculus; assay: Toxicity in athymic nu/nu Harlan mouse xenografted with human A2780 cells assessed as body weight loss at 10 mg/kg, ip bid administered for 8 consecutive days measured through out study; assay type: organism-based; conditions: in vivo
[31] = test system: Liver; assay: Stability in human liver microsomes after 60 mins by LC-ESI-MS analysis; assay type: ADME, microsome; conditions: 1 h
[32] = test system: Mus musculus; assay: In vivo inhibition of NAMPT in DNBS-induced BALB/c mouse colitis model assessed as reduction in hemorrhagic ulcerations at 20 mg/kg, ip bid administered for 3 days post DNBS challenge; assay type: functional, organism-based
[33] = test system: A2780; assay: Cytotoxicity against human A2780 cells assessed as reduction in cell viability; assay type: functional, cell-based
[34] = test system: Liver; assay: Drug metabolism in human liver microsomes assessed as aromatic hydroxylation of biphenyl moiety by LC-ESI-MS or LC-UV analysis; assay type: ADME, microsome; summary of the method: as §3
[35] = test system: Liver; assay: Drug metabolism in Wistar Han rat liver microsomes assessed as oxidative N-dealkylation by LC-ESI-MS or LC-UV analysis; assay type: ADME, microsome; summary of the method: as §3
[36] = test system: Liver; assay: Drug metabolism in Wistar Han rat liver microsomes assessed as aromatic hydroxylation of biphenyl moiety by LC-ESI-MS or LC-UV analysis; assay type: ADME, microsome; summary of the method: as §3
[37] = test system: Liver; assay: Drug metabolism in human liver microsomes assessed as oxidative N-dealkylation by LC-ESI-MS or LC-UV analysis; assay type: ADME, microsome; summary of the method: as §3
[38] = biological target: Nicotinamide phosphoribosyltransferase (Homo sapiens, UniProt P43490); assay: Inhibition of NAMPT in human Jurkat T cells assessed as reduction in NAD levels; assay type: cell-based
Chain of Nicotinamide phosphoribosyltransferase (Homo sapiens, UniProt P43490) (P43490 whole entry): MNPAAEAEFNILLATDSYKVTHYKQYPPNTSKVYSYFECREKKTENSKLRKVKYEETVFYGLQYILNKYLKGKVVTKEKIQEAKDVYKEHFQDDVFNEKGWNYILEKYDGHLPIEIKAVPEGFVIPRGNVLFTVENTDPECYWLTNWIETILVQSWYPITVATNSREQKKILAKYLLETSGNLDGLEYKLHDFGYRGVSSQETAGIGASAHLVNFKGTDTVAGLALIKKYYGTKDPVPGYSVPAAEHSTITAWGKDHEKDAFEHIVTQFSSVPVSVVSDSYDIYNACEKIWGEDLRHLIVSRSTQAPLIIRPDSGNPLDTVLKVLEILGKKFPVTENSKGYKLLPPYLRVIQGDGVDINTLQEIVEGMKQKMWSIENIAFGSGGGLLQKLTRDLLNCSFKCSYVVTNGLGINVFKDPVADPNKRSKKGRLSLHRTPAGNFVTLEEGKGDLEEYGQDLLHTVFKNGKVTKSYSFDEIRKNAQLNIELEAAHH

[39] = test system: Liver; assay: Drug metabolism in human liver microsomes assessed as aliphatic hydroxylation of paraffin linkers by LC-ESI-MS or LC-UV analysis; assay type: ADME, microsome; summary of the method: as §3
[40] = test system: Liver; assay: Drug metabolism in Wistar Han rat liver microsomes assessed as aliphatic hydroxylation of paraffin linkers by LC-ESI-MS or LC-UV analysis; assay type: ADME, microsome; summary of the method: as §3

O=C(CCCCCCCn1cc(-c2cccnc2)nn1)Nc1ccccc1-c1ccccc1
Drug metabolism [1]: Metabolite_Detected
remaining at 1 h [2]: 26%
remaining at 1 h [3]: 45%
Drug metabolism [4]: Metabolite_Detected
Drug metabolism [5]: Metabolite_Detected
Drug metabolism [6]: Metabolite_Detected

NC(=O)c1ccccc1-c1ccccc1
Drug metabolism [7]: Metabolite_Detected
Drug metabolism [8]: Metabolite_Detected

O=C(/C=C/c1cccnc1)NCCCCC1CCN(C(=O)c2ccccc2)CC1 [DAPORINAD]
inhibition [9]: Active
inhibition [10]: Active
Vd [11]: 0.8 L/kg
half-life [12]: 22.2 min
Drug metabolism [13]: Metabolite_Detected
EC50 [14]: 3.4 nM
inhibition [15]: Active
remaining at 1 h [2]: 62%
Drug metabolism [16]: Metabolite_Detected
Stability [17]: Stable
Stability [18]: Stable
remaining at 1 h [3]: 92%
IC50 [19]: 4.9 nM
Drug metabolism [20]: Metabolite_Detected
solubility [21]: Soluble
Activity [22]: Active
inhibition [23]: Active
AUC at 24 h [24]: 6470 ng·h/mL
clearance [25]: 22.8 mL/min/kg
inhibition [26]: Active
Activity [27]: Active
Stability [28]: Stable
inhibition [29]: Active
Activity [30]: Non-Toxic
Stability [31]: Stable
inhibition [32]: Active
IC50 [33]: 4.2 nM

O=C(O)CCCCCCn1cc(-c2cccnc2)nn1
Drug metabolism [7]: Metabolite_Detected
Drug metabolism [8]: Metabolite_Detected

O=C(NCCCCCCCn1cc(-c2cccnc2)nn1)c1ccccc1-c1ccccc1
Drug metabolism [34]: Metabolite_Detected
EC50 [14]: 5.8 nM
Drug metabolism [35]: Metabolite_Detected
remaining at 1 h [2]: 45%
Drug metabolism [36]: Metabolite_Detected
Drug metabolism [37]: Metabolite_Detected
Stability [17]: Stable
Stability [18]: Stable
remaining at 1 h [3]: 88%
IC50 [19]: 3.1 nM
Stability [28]: Stable
IC50 [38]: 4.9 nM
Drug metabolism [39]: Metabolite_Detected
Drug metabolism [40]: Metabolite_Detected
Stability [31]: Stable
